# High-throughput results deposited in PubChem by Broad Institute.
# Compounds with a hit are over-represented: about 1.4% of the library has one in this group of screens.
# CAL PDZ FP-1: blocks peptide binding to human CAL PDZ domain | purified CAL PDZ, TMR-peptide fluorescence polarization, 1 h | inhibition, % at 20 µM | 0.02% of 330,000 active;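 active = highest replicate inhibition of at least 40%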;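 also: plate controls were DMSO neutral control wells for no effect and unlabeled competitor peptide control wells for full effect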
#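 Test system: tagged CAL PDZ domain / Buffer or medium: sodium phosphate/NaCl buffer pH 7.4 with TCEP, IgG, Thesit / Reagent: TMR-labelled reporter peptide T*-PRC34 bound in PDZ groove / Compound dosing: single point, 20 µM / Schedule: 1 h incubation at room temperature before polarization reading / Technique: fluorescence polarization (mP) / Benchmarks: unlabelled peptide, DMSO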
# Dyrk1A ADPGlo: Dyrk1A (rat) kinase inhibition | ADP-Glo luminescence, NFATc1 peptide | inhibition, % at 12.5 µM | 0.43% of 310,000 active | AID 504441 | Q63470; in the data active = inhibition above about 50%;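 also: plate controls were vehicle with enzyme for no effect and no enzyme for full effect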
# CAL PDZ FP-2: CAL PDZ (human) peptide binding inhibition; Q9HD26; purified CAL PDZ, TMR-peptide fluorescence polarization, 1 h; inhibition, % at 24.9 µM; 0.92% of 300,000 active;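 active = mean inhibition of at least 30% with at least half of replicates also reaching 30%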;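 also: 0% = DMSO neutral control and 100% = excess unlabeled competitor peptide PRC23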
# ARNT-TACC3 inh: disruptors of human ARNT/TACC3 interaction. 0.66% of 390,000 active. AID 623870. Q9Y6A5. inhibition, % at 9.99 µM. AlphaScreen His-ARNT PAS-B/GST-TACC3 binding, luminescence; TACC3 fragment carries E629A point mutation;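 active = mean inhibition of replicates at least 50% and at least half of replicates each reaching 50%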;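 also: 0% = complete ARNT plus TACC3 wells and 100% = ARNT alone without TACC3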
# Numbers without * were called inactive; x = not tested or not shown; + = active, no number; ! = a repeat was not active.
SMILES,CAL PDZ FP-1,Dyrk1A ADPGlo,CAL PDZ FP-2,ARNT-TACC3 inh
CCOC(=O)c1ccccc1NC(=O)CSc1ccc(-c2ccccn2)nn1,-1.9,-6.5,50.7*,64.4*
CCOc1ccc(CNC(=O)CCSCc2ccccc2F)cc1OC,-1.8,7.0,-3.9,14.7
Cc1c(Cl)c([N+](=O)[O-])nn1CC(=O)Nc1c(C)n(C)n(-c2ccccc2)c1=O,-0.6,7.6,53.3*,-2.6
Cn1c(=O)c2cc(S(=O)(=O)NCCC(=O)NCc3ccccc3Cl)ccc2n(C)c1=O,0.2,5.9,1.1,49.8*
CCOc1ccc(NC(=O)CN2CC(c3ccccc3)CC2=O)cc1 (configuration not stated),1.0,2.8,-2.6,x
COc1ccc(N2CCN(S(=O)(=O)CCNC(=O)COc3ccccc3OC)CC2)cc1,-1.0,-3.0,-1.4,3.3
COc1ccc(NC(=O)N(C)C[C@@H]2Oc3c(NC(=O)Nc4c(C)noc4C)cccc3C(=O)N([C@H](C)CO)C[C@@H]2C)cc1,x,x,x,0.5
O=C(Cc1ccccc1)NCC(=O)N1CCc2ccccc2C1,-0.4,1.9,0.3,-0.2
CCOC(=O)c1ccc(NC(=S)NN)cc1,0.2,-5.5,1.4,15.7
CC(C)c1ccc(C2OCC(C)([N+](=O)[O-])CO2)cc1 (configuration not stated),19.5,-2.1,90.6*,-1.9
O=C(O)c1c(-c2ccc(Cl)cc2)cn2ccccc12,-1.8,-1.2,99.9*,5.0
COC(=O)c1ccc(NC(=O)c2ccc(NC(=O)C3CCCO3)cc2)cc1 (configuration not stated),-1.0,x,+,-5.0
CCC(=O)Oc1cccc(C(=O)Nc2cccc(NC(=O)c3ccco3)c2)c1,-2.9,9.1,44.4*,x
CC(C)(C)NS(=O)(=O)c1cc(C(=O)O)ccc1Cl,-3.4,-7.1,-2.5,-8.1
O=S(=O)(c1ccccc1)N1CCN(Cc2cccc(OCCO)c2)CC1,x,x,x,-11.3
C[C@@H]1CN([C@H](C)CO)C(=O)c2cc(-c3ccncc3)cnc2O[C@H]1CN(C)C(=O)c1cccc(F)c1,x,x,x,2.2
COC(=O)c1ccc(S(=O)(=O)NCCc2ccccc2OC)n1C,-1.3,26.2,69.0*,-2.6
CN(C[C@H]1N[C@@H](CO)[C@@H]1c1ccc(-c2cccc(F)c2)cc1)S(C)(=O)=O,x,x,x,-9.6
C[C@H](CO)N1C[C@H](C)[C@H](CN(C)C(=O)Nc2ccc3c(c2)OCO3)OCCCC[C@H](C)Oc2ccc(NC(=O)c3ccncc3)cc2C1=O,x,x,x,-0.6
C[C@@H]1CCCCO[C@@H](CN(C)Cc2ccncc2)[C@@H](C)CN([C@@H](C)CO)C(=O)c2cc(NC(=O)c3ccncc3)ccc2O1,x,x,x,-33.1
CCCCC(=O)NC(=S)NNC(=O)c1ccc(OC)cc1,0.8,x,2.9,53.9*
CCOc1ccc(Cn2c(=O)sc3ccccc32)cc1,1.5,7.4,-0.9,2.4
CO[C@H]1CC[C@H]2CCN(C)C(=O)[C@H](C)[C@@H](OC)CN(C)C(=O)c3cc(C#N)ccc3OC[C@H]1O2,x,x,x,-1.6
CNC(=S)N/N=C/c1ccc(-c2ccc(C(=O)O)cc2)o1,-1.1,12.3,-1.8,10.5
O=C(CSc1ccc(-c2cccc([N+](=O)[O-])c2)nn1)NCc1ccccc1,0.3,0.8,0.5,0.3
SMILES,CAL PDZ FP-1,Dyrk1A ADPGlo,CAL PDZ FP-2,ARNT-TACC3 inh
COc1cccc(N=Nc2c(N)[nH]n3c(=O)cc(-c4ccccc4)nc23)c1,-0.8,2.8,63.4*,2.0
C[C@H](CO)N1C[C@H](C)[C@H](CN(C)Cc2ccncc2)Oc2ccc(N(C)C)cc2CC1=O,x,x,x,-1.7
Cc1cccc(NC(=O)CS(=O)(=O)c2c[nH]c3ccccc23)c1C,-2.0,3.7,54.9*,-0.8
Cc1nc2ncccn2c1-c1csc(Nc2ccccc2)n1,-1.9,14.0,-0.1,57.8*
Cc1cccc(C(=O)NCc2ccc(S(N)(=O)=O)cc2)c1[N+](=O)[O-],-0.3,4.7,45.8*,-1.1
COC(=O)C[C@@H]1CC[C@@H]2[C@H](COc3ccc(NS(=O)(=O)c4cccc(F)c4)cc3C(=O)N2C)O1,x,x,x,2.2
Cc1ccc(C(=O)N/N=C/c2ccc(-c3ccccc3[N+](=O)[O-])o2)cn1,-2.2,3.1,-0.5,26.9*
C/C=C/c1cnc2c(c1)C(=O)N([C@@H](C)CO)C[C@H](C)[C@@H](CN(C)C(=O)C1CCOCC1)O2,x,x,x,-0.7
CCOc1ccc(Cn2c(=O)sc3ccccc32)cc1OC,-2.1,-6.7,66.4*,21.6
Cc1ccc(-c2csc3ncnc(SCC(=O)NCC4CCCO4)c23)cc1 (configuration not stated),-0.9,x,32.9*,x
O=C(/C=C/c1ccc(O)c([N+](=O)[O-])c1)c1ccc2ccccc2c1,2.0,3.2,-5.6,0.5
C[C@@H]1CN([C@@H](C)CO)C(=O)c2cc(C#CC3CC3)cnc2O[C@H]1CN(C)Cc1ccccn1,x,x,x,20.3
CN(C)c1ccc(C(=S)N2CCN(c3ccccc3)CC2)cc1,x,x,50.5*,-7.0
O=S1(=O)[C@H]2C[C@@H]3C=C[C@@]2(CN1Cc1cccc(Cl)c1)O3,-0.4,12.4,-3.0,-4.2
CCOc1ccc2[nH]c3c(NCCOC)ncnc3c2c1,-0.2,-0.5,11.9,4.1
Cc1ccc2nc(C)c3c(c2c1)OC(C(C)(Cl)Br)C3 (configuration not stated),0.5,45.9,-1.3,-6.8
COc1ccc(C(N)=O)c(OCC(=O)Nc2cc(C)on2)c1,0.1,-2.7,38.6*,-1.0
CC(C)(C)c1ccc(C(=O)NC(=S)Nc2ccc(N3CCOCC3)cc2)cc1,0.6,-2.5,32.6*,-11.0
NCCC(=O)NCCc1cnc[nH]1,0.6,17.0,-1.1,x
O=C(Nc1nnc(-c2ccco2)o1)c1ccc(N2C(=O)CCC2=O)cc1,0.2,-3.3,3.5,58.1*
COc1ccc(NC(=O)N(C)C[C@@H]2Oc3ccc(NS(=O)(=O)c4cn(C)cn4)cc3C(=O)N([C@H](C)CO)C[C@H]2C)cc1,x,x,x,+
O=Cc1ccc2ccc3cccnc3c2n1,-0.8,25.6,55.0*,66.9*
COc1ccc(O)c(/C=N/NC(=S)Nc2cccc(S(=O)(=O)N(C)C)c2)c1,0.6,29.2,-3.5,65.5*
Cc1cccc(S(=O)(=O)N2C[C@H]3[C@@H](c4ccccc42)[C@H](CO)N3Cc2ccccn2)c1,x,x,x,19.8*
COc1ccc(O)c(C(=O)c2coc(=N)c(C(=O)Nc3ccc(SC(F)F)cc3)c2)c1,-1.1,-3.4,39.8*,-7.4
SMILES,CAL PDZ FP-1,Dyrk1A ADPGlo,CAL PDZ FP-2,ARNT-TACC3 inh
C[C@@H]1CN([C@H](C)CO)C(=O)c2cc(NC(=O)CCN3CCOCC3)ccc2O[C@H]1CN(C)C(=O)NC1CCCCC1,x,x,x,-3.9
C/C(=N\NC(=O)CNc1cccc2ccccc12)c1ccccc1,0.2,-4.0,31.0*,1.8
O=C(c1cc(COc2c(F)cccc2F)on1)N(Cc1ccccc1)CC1CC1,-0.5,-0.5,63.7*,-13.2
CSc1nc2sc3c(c2c(=O)n1C)CCCC3,-2.3,-4.3,-1.2,-0.3
CNC(=O)NC(=O)Cn1nc2n(c1=O)-c1ccccc1SC2,0.1,-0.1,53.2*,-0.8
C[C@@H]1CCCCO[C@H](CN(C)C)[C@@H](C)CN([C@@H](C)CO)C(=O)c2cc(NC(=O)CCC(F)(F)F)ccc2O1,x,x,x,-1.3
COc1cccc(S(=O)(=O)N[C@H]2C=C[C@@H](CC(=O)NCc3ccc(F)cc3)O[C@H]2CO)c1,x,x,x,-17.5
